Calls of active or inactive are those of the source. Unless noted, the calls are words filed in the database; no cut-off is given here.
Columns and labels:
[1] = molecular target: T1, Neuronal acetylcholine receptor subunit alpha-7 (Homo sapiens, UniProt P36544); experiment: (§1) Positive allosteric modulation of human alpha7 nAChR expressed in Xenopus laevis oocytes assessed as increase in acetylcholine-induced channel current at -90 mV holding potential preincubated for 2 mins followed by co-application with acetylcholine for 10 secs by two-electrode voltage clamp method; format: cell-based
T1 sequence (P36544 whole entry): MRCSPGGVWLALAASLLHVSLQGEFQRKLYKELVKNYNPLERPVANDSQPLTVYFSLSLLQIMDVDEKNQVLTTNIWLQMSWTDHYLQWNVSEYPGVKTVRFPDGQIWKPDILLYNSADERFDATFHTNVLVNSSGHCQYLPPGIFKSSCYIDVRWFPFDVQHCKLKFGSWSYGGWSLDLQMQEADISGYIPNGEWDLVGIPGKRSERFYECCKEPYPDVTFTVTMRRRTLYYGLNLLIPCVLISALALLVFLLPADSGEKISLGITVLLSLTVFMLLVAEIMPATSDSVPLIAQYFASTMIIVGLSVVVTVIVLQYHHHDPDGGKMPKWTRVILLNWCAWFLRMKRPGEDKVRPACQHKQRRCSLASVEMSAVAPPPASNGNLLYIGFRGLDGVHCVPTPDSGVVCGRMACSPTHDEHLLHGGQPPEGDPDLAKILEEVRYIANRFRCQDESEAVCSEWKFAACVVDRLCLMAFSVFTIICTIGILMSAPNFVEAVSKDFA

[2] = molecular target: T1, Neuronal acetylcholine receptor subunit alpha-7; experiment: Agonist activity at human alpha7 nAChR expressed in Xenopus laevis oocytes assessed as induction of channel current at -90 mV holding potential by two-electrode voltage clamp method; format: cell-based
[3] = molecular target: T1, Neuronal acetylcholine receptor subunit alpha-7; experiment: as §1, with “current by measuring maximum efficacy of acetylcholine at 10 uM” for “current”, “method (reference value: 109 +/- 2%)” for “method”; format: cell-based
[4] = molecular target: T2, 5-hydroxytryptamine receptor 3A (Homo sapiens) (UniProt P46098); experiment: Positive allosteric modulation of human 5-HT3A receptor expressed in Xenopus laevis oocytes assessed as increase in 5-HT-induced channel current at 10 uM at -90 mV holding potential by two-electrode voltage clamp method; format: cell-based
T2 sequence (whole entry): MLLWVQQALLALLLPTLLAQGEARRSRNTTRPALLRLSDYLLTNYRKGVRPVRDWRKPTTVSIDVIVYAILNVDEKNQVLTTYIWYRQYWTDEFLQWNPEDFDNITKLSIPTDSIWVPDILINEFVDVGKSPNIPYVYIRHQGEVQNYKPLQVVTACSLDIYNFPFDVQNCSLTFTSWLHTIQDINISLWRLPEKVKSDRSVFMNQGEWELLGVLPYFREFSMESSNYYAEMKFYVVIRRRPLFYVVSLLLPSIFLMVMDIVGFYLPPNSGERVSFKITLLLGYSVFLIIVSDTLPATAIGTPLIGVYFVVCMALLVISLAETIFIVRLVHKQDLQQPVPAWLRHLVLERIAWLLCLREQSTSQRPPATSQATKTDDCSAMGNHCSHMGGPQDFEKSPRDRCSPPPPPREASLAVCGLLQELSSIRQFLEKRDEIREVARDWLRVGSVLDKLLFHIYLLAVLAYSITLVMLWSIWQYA

[5] = molecular target: Voltage-gated inwardly rectifying potassium channel KCNH2 (Homo sapiens, UniProt Q12809); experiment: Inhibition of human ERG expressed in HEK293 cells up to 30 uM at -80 mV holding potential by whole-cell patch clamp assay; format: cell-based
Voltage-gated inwardly rectifying potassium channel KCNH2, sequence (Q12809 whole entry, the tested form may be a part): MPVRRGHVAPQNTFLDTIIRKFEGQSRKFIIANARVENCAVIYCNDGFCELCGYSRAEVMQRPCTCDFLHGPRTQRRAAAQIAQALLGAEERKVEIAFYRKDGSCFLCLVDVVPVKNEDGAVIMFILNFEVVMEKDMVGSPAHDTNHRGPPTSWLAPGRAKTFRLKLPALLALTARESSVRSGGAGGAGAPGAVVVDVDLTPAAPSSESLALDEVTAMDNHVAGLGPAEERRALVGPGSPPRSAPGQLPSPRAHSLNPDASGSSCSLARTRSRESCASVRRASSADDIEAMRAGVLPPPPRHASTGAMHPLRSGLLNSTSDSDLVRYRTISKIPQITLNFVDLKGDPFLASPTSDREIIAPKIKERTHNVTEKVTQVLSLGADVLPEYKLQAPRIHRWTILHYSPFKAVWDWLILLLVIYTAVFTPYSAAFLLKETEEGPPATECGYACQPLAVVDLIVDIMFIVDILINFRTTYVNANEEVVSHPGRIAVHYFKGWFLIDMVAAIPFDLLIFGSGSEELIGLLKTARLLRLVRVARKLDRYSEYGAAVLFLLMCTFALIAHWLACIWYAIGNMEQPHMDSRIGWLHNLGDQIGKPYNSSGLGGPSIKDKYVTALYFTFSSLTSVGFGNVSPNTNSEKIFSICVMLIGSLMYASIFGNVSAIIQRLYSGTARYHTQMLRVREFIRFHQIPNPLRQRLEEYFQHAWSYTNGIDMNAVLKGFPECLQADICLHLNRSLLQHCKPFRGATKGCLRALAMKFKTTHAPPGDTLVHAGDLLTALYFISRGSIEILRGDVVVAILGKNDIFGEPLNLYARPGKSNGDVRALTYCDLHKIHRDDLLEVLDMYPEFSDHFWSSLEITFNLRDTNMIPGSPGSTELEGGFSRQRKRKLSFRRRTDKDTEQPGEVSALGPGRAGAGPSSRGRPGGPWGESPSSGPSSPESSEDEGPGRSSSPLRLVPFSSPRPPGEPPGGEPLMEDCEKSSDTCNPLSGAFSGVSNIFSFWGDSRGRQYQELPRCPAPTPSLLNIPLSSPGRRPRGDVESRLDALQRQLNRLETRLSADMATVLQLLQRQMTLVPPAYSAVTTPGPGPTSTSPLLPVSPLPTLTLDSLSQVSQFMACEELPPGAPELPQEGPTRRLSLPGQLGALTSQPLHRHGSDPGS
Summary of the method: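 HEK293 cells stably expressing hERG, whole-cell clamp at room temperature. Holding -80 mV, step to +20 mV for 2 s, then -40 mV for 1.6 s, repeated every 10 s. Compound perfused at 1-30 µM, with 100 nM cisapride as reference. Peak -40 mV tail currents normalized to control, n = 4.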

[6] = Cmax in rat at 3 mg/kg, iv by LC-MS/MS analysis; format: ADME, organism-based; parameters: dose 3 mg/kg, route intravenous; settings: in vivo
Summary of the method: (§2)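 Rat plasma stored at -20 °C, spiked with internal standard, protein-precipitated with methanol, centrifuged and filtered before LC-MS/MS. C18 column at 40 °C, acetonitrile/0.1% formic acid (80:20) isocratic at 0.5 mL/min. Positive ESI with MRM m/z 400.0->129.9. Parameters taken per rat by non-compartmental analysis, n = 3.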

[7] = Clearance in rat at 3 mg/kg, iv by LC-MS/MS analysis; format: ADME, organism-based; settings: in vivo; summary of the method: as §2
[8] = Half life in rat at 60 mg/kg, po by LC-MS/MS analysis; format: ADME, organism-based; settings: in vivo; summary of the method: as §2
[9] = AUCinfinity in rat at 60 mg/kg, po by LC-MS/MS analysis; format: ADME, organism-based; parameters: dose 60 mg/kg, time infinity, route oral; settings: in vivo; summary of the method: as §2
[10] = MRT in rat at 60 mg/kg, po by LC-MS/MS analysis; format: ADME, organism-based; settings: in vivo; summary of the method: as §2
[11] = Plasma concentration in C57BL/6J mouse at 1 mg/kg, ip after 2 hrs by LC-MS/MS analysis; format: ADME, organism-based
Summary of the method: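 C57BL/6J mice given 1 mg/kg i.p. from a 0.4 mg/mL solution in 10% DMSO/50% PEG400/40% SBECD. Plasma and brain taken at 0.5, 2 and 8 h. Samples mixed with internal standard in methanol/acetonitrile (1:1), centrifuged and diluted 10x in methanol:water with 0.1% FA, then measured by HPLC-MS-MS. n = 3; ratio is brain over plasma concentration.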

Mus musculus = experiment: Anti-schizophrenic activity in C57BL/6J mouse assessed as protection against MK-801-induced auditory gating deficit by measuring prepulse inhibition impairment at 1 mg/kg, ip at 8 to 16 dB prepulse intensity pretreated for 30 mins starting from 30 mins post alpha7 nAChR antagonist MLA treatment followed by MK-801 treatment and measured after 30 mins (reference value: 8.7%); format: functional; parameters: scale not given: the % may be the effect or the level left
Summary of the method: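 Mice given MLA 3 mg/kg i.p. 30 min before, then compound 1 mg/kg i.p. 60 min before test and MK-801 0.1 mg/kg i.p. 30 min before test. PPI measured at prepulses 8-16 dB above 68 dB background. %PPI = (1 − prepulse-pulse/pulse-only)×100, one-way ANOVA.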

Activity [1]: Dose-dependent effect
Activity [2]: inactive
Emax [3]: 1540%
Activity [4]: inactive
Cmax [6]: 700 ng/mL
clearance [7]: 5 mL/h/kg
half-life [8]: 7.4 h
AUC(0-inf) [9]: 1100 ng·h/mL
MRT [10]: 9.5 h
concentration at 2 h [11]: 9.8 ng/mL
SMILES: Cc1cccc(Cl)c1-n1cnc2nc(SCc3ccccc3)sc2c1=O
inhibition (INH) [5]: Not Active
Activity (Mus musculus): 14%

Source: ChEMBL document CHEMBL4308829, “Design and Synthesis of Novel Positive Allosteric Modulators of α7 Nicotinic Acetylcholine Receptors with the Ability To Rescue Auditory Gating Deficit in Mice” (J Med Chem, 2018)
